# Calls of active or inactive are those of the source. The calls are words filed in the database; no cut-off is given here.
# Tested on: BJ
# Test: Antiproliferative activity against human BJ cells assessed as inhibition of cell proliferation after 72 hrs by MTT assay
# Assay type: cell-based
# Settings: Homo sapiens, BJ, 72 h
# Method in brief: (§1)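 Cells grown as monolayers in DMEM with 10% FBS, 2 mM L-glutamine, penicillin/streptomycin, 37 °C, 5% CO2. Seeded at 5000/well on day 0. Compounds added after 24 h as five serial dilutions (0,01 to 100 µM), DMSO ≤0.1%, then 72 h. MTT read-out converted to percentage growth. IC50 by linear regression; quadruplicates in three experiments.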
row,SMILES,IC50
1,Cl.N=C(N)c1ccc(N2Cc3ccccc3C2=O)nc1,15.8 µM
2,Nc1ccc(/N=C2\c3ccccc3CN2c2ccc(N)cc2)cc1,> 100 µM
3,Nc1ccc(/N=C2\c3ccccc3CN2c2ccc(N)nc2)cn1,> 100 µM
4,CC(C)NC(=N)c1ccc(/N=C2\c3ccccc3CN2c2ccc(C(=N)NC(C)C)cn2)nc1.Cl,> 100 µM
5,CC(=O)Nc1ccc(/N=C2\c3ccccc3CN2c2ccc(NC(C)=O)cc2)cc1,92.4 µM
6,CN(C)c1ccc(/N=C2\c3ccccc3CN2c2ccc(N(C)C)cc2)cc1,> 100 µM
7,Cc1ccnc(/N=C2\c3ccccc3CN2c2cc(C)ccn2)c1,80.1 µM

# Same assay, conditions: human, bj, 72 h
row,SMILES,inhibition (INH)
1,Cl.N=C(N)c1ccc(N2Cc3ccccc3C2=O)nc1,Dose-dependent effect
2,Nc1ccc(/N=C2\c3ccccc3CN2c2ccc(N)cc2)cc1,Dose-dependent effect
3,Nc1ccc(/N=C2\c3ccccc3CN2c2ccc(N)nc2)cn1,Dose-dependent effect
4,CC(C)NC(=N)c1ccc(/N=C2\c3ccccc3CN2c2ccc(C(=N)NC(C)C)cn2)nc1.Cl,Dose-dependent effect
5,CC(=O)Nc1ccc(/N=C2\c3ccccc3CN2c2ccc(NC(C)=O)cc2)cc1,Dose-dependent effect
6,CN(C)c1ccc(/N=C2\c3ccccc3CN2c2ccc(N(C)C)cc2)cc1,Dose-dependent effect
7,Cc1ccnc(/N=C2\c3ccccc3CN2c2cc(C)ccn2)c1,Dose-dependent effect

# Tested on: MCF7
# Test: Antiproliferative activity against human MCF7 cells assessed as inhibition of cell proliferation after 72 hrs by MTT assay
# Assay type: functional, cell-based
# Settings: not given
# Method in brief: as §1
row,SMILES,inhibition
1,Cl.N=C(N)c1ccc(N2Cc3ccccc3C2=O)nc1,Dose-dependent effect
2,Nc1ccc(/N=C2\c3ccccc3CN2c2ccc(N)nc2)cn1,Dose-dependent effect
3,CC(C)NC(=N)c1ccc(/N=C2\c3ccccc3CN2c2ccc(C(=N)NC(C)C)cn2)nc1.Cl,Dose-dependent effect
4,CC(=O)Nc1ccc(/N=C2\c3ccccc3CN2c2ccc(NC(C)=O)cc2)cc1,Dose-dependent effect
5,CN(C)c1ccc(/N=C2\c3ccccc3CN2c2ccc(N(C)C)cc2)cc1,Dose-dependent effect
6,Cc1ccnc(/N=C2\c3ccccc3CN2c2cc(C)ccn2)c1,Dose-dependent effect

# Same assay, conditions: Homo sapiens, MCF7, 72 h
row,SMILES,IC50
1,Cl.N=C(N)c1ccc(N2Cc3ccccc3C2=O)nc1,35.6 µM
2,Nc1ccc(/N=C2\c3ccccc3CN2c2ccc(N)nc2)cn1,80.7 µM
3,CC(C)NC(=N)c1ccc(/N=C2\c3ccccc3CN2c2ccc(C(=N)NC(C)C)cn2)nc1.Cl,> 100 µM
4,CC(=O)Nc1ccc(/N=C2\c3ccccc3CN2c2ccc(NC(C)=O)cc2)cc1,38.2 µM
5,CN(C)c1ccc(/N=C2\c3ccccc3CN2c2ccc(N(C)C)cc2)cc1,8.99 µM
6,Cc1ccnc(/N=C2\c3ccccc3CN2c2cc(C)ccn2)c1,0.7 µM

# Same assay, conditions: mcf7
row,SMILES,IC50
1,Nc1ccc(/N=C2\c3ccccc3CN2c2ccc(N)cc2)cc1,0.05 µM

# Tested on: HeLa
# Test: Antiproliferative activity against human HeLa cells assessed as inhibition of cell proliferation after 72 hrs by MTT assay
# Assay type: functional, cell-based
# Settings: not given
# Method in brief: as §1
row,SMILES,inhibition
1,Cl.N=C(N)c1ccc(N2Cc3ccccc3C2=O)nc1,Dose-dependent effect
2,Nc1ccc(/N=C2\c3ccccc3CN2c2ccc(N)nc2)cn1,Dose-dependent effect
3,CC(C)NC(=N)c1ccc(/N=C2\c3ccccc3CN2c2ccc(C(=N)NC(C)C)cn2)nc1.Cl,Dose-dependent effect
4,CC(=O)Nc1ccc(/N=C2\c3ccccc3CN2c2ccc(NC(C)=O)cc2)cc1,Dose-dependent effect
5,CN(C)c1ccc(/N=C2\c3ccccc3CN2c2ccc(N(C)C)cc2)cc1,Dose-dependent effect
6,Cc1ccnc(/N=C2\c3ccccc3CN2c2cc(C)ccn2)c1,Dose-dependent effect

# Same assay, conditions: Homo sapiens, HeLa, 72 h
row,SMILES,IC50
1,Cl.N=C(N)c1ccc(N2Cc3ccccc3C2=O)nc1,60 µM
2,Nc1ccc(/N=C2\c3ccccc3CN2c2ccc(N)cc2)cc1,> 100 µM
3,Nc1ccc(/N=C2\c3ccccc3CN2c2ccc(N)nc2)cn1,> 100 µM
4,CC(C)NC(=N)c1ccc(/N=C2\c3ccccc3CN2c2ccc(C(=N)NC(C)C)cn2)nc1.Cl,> 100 µM
5,CC(=O)Nc1ccc(/N=C2\c3ccccc3CN2c2ccc(NC(C)=O)cc2)cc1,> 100 µM
6,CN(C)c1ccc(/N=C2\c3ccccc3CN2c2ccc(N(C)C)cc2)cc1,92.5 µM
7,Cc1ccnc(/N=C2\c3ccccc3CN2c2cc(C)ccn2)c1,97.1 µM

# Tested on: not listed separately
# Test: (§2) Antiproliferative activity against human SW620 cells assessed as inhibition of cell proliferation after 72 hrs by MTT assay
# Assay type: functional, cell-based, SW-620
# Settings: Homo sapiens, SW-620, 72 h
# Method in brief: as §1
row,SMILES,IC50
1,Cl.N=C(N)c1ccc(N2Cc3ccccc3C2=O)nc1,44.8 µM
2,Nc1ccc(/N=C2\c3ccccc3CN2c2ccc(N)cc2)cc1,> 100 µM
3,Nc1ccc(/N=C2\c3ccccc3CN2c2ccc(N)nc2)cn1,> 100 µM
4,CC(C)NC(=N)c1ccc(/N=C2\c3ccccc3CN2c2ccc(C(=N)NC(C)C)cn2)nc1.Cl,> 100 µM
5,CC(=O)Nc1ccc(/N=C2\c3ccccc3CN2c2ccc(NC(C)=O)cc2)cc1,> 100 µM
6,CN(C)c1ccc(/N=C2\c3ccccc3CN2c2ccc(N(C)C)cc2)cc1,> 100 µM
7,Cc1ccnc(/N=C2\c3ccccc3CN2c2cc(C)ccn2)c1,> 100 µM

# Tested on: SW-620
# Test: as §2
# Assay type: functional, cell-based
# Settings: not given
# Method in brief: as §1
row,SMILES,inhibition
1,Cl.N=C(N)c1ccc(N2Cc3ccccc3C2=O)nc1,Dose-dependent effect
2,Nc1ccc(/N=C2\c3ccccc3CN2c2ccc(N)nc2)cn1,Dose-dependent effect
3,CC(C)NC(=N)c1ccc(/N=C2\c3ccccc3CN2c2ccc(C(=N)NC(C)C)cn2)nc1.Cl,Dose-dependent effect
4,CC(=O)Nc1ccc(/N=C2\c3ccccc3CN2c2ccc(NC(C)=O)cc2)cc1,Dose-dependent effect
5,CN(C)c1ccc(/N=C2\c3ccccc3CN2c2ccc(N(C)C)cc2)cc1,Dose-dependent effect
6,Cc1ccnc(/N=C2\c3ccccc3CN2c2cc(C)ccn2)c1,Dose-dependent effect

# Tested on: HepG2
# Test: Antiproliferative activity against human HepG2 cells assessed as inhibition of cell proliferation after 72 hrs by MTT assay
# Assay type: functional, cell-based
# Settings: not given
# Method in brief: as §1
row,SMILES,inhibition
1,Cl.N=C(N)c1ccc(N2Cc3ccccc3C2=O)nc1,Dose-dependent effect
2,Nc1ccc(/N=C2\c3ccccc3CN2c2ccc(N)nc2)cn1,Dose-dependent effect
3,CC(C)NC(=N)c1ccc(/N=C2\c3ccccc3CN2c2ccc(C(=N)NC(C)C)cn2)nc1.Cl,Dose-dependent effect
4,CC(=O)Nc1ccc(/N=C2\c3ccccc3CN2c2ccc(NC(C)=O)cc2)cc1,Dose-dependent effect
5,CN(C)c1ccc(/N=C2\c3ccccc3CN2c2ccc(N(C)C)cc2)cc1,Dose-dependent effect
6,Cc1ccnc(/N=C2\c3ccccc3CN2c2cc(C)ccn2)c1,Dose-dependent effect

# Same assay, conditions: HepG2, 72 h
row,SMILES,IC50
1,Cl.N=C(N)c1ccc(N2Cc3ccccc3C2=O)nc1,40.6 µM
2,Nc1ccc(/N=C2\c3ccccc3CN2c2ccc(N)cc2)cc1,> 100 µM
3,Nc1ccc(/N=C2\c3ccccc3CN2c2ccc(N)nc2)cn1,88.9 µM
4,CC(C)NC(=N)c1ccc(/N=C2\c3ccccc3CN2c2ccc(C(=N)NC(C)C)cn2)nc1.Cl,> 100 µM
5,CC(=O)Nc1ccc(/N=C2\c3ccccc3CN2c2ccc(NC(C)=O)cc2)cc1,71 µM
6,CN(C)c1ccc(/N=C2\c3ccccc3CN2c2ccc(N(C)C)cc2)cc1,82.3 µM
7,Cc1ccnc(/N=C2\c3ccccc3CN2c2cc(C)ccn2)c1,43.2 µM

# Tested on: Nucleic Acid
# Test: Induction of DNA intercalation in supercoiled pUC19 DNA in presence of human topoisomerase 1 assessed as effect on topoisomerase 1-mediated DNA relaxation at 50 uM by agarose gel electrophoresis
# Assay type: nucleic-acid assay
# Settings: Escherichia coli
# Method in brief: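 Supercoiled pUC19 incubated with human topoisomerase I and graded compound concentrations. Stopped with SDS/proteinase K. DNA forms resolved on 1% agarose in TBE, 2 h at 120 V, stained post-run with ethidium bromide and viewed under UV. Camptothecin was the topo I poison control.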
row,SMILES,Activity
1,Cc1ccnc(/N=C2\c3ccccc3CN2c2cc(C)ccn2)c1,Active

# Molecular target: T1, DNA topoisomerase 1 (Homo sapiens) (UniProt P11387)
# T1 sequence (whole entry): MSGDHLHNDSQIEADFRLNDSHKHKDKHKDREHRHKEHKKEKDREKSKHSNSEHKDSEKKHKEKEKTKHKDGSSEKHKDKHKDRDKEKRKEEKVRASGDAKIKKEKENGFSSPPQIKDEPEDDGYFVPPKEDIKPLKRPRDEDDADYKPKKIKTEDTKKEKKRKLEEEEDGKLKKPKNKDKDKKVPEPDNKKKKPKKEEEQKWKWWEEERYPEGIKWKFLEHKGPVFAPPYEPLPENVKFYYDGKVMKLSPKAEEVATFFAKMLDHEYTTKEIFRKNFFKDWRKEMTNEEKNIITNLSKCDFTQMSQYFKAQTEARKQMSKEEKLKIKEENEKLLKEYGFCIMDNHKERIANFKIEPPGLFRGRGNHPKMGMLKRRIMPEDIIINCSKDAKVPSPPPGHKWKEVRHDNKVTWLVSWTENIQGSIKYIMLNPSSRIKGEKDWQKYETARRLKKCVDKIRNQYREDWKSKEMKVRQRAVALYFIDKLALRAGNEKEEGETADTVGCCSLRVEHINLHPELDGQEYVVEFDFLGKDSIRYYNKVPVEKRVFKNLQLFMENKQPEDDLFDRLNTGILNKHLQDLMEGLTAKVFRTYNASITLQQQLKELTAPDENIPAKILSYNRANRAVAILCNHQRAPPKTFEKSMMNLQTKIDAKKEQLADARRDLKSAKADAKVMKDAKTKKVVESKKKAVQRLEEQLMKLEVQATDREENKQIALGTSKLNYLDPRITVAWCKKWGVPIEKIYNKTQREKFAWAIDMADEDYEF
# Test: Inhibition of human topoisomerase 1 assessed as topoisomerase poison activity by measuring generation of open circular DNA using supercoiled pUC19 DNA at 5 to 50 uM by agarose gel electrophoresis
# Settings: not given
# Method in brief: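 Supercoiled pUC19 plasmid was incubated with human topoisomerase I and graded compound concentrations. Reactions were stopped with SDS and proteinase K. DNA forms were resolved on 1% agarose in TBE (2 h, 120 V), post-stained with ethidium bromide and photographed under UV. Poisoning was read as appearance of nicked DNA, with camptothecin as the positive control.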
row,SMILES,inhibition
1,CC(C)NC(=N)c1ccc(/N=C2\c3ccccc3CN2c2ccc(C(=N)NC(C)C)cn2)nc1.Cl,inactive
2,Cc1ccnc(/N=C2\c3ccccc3CN2c2cc(C)ccn2)c1,inactive

# Tested on: Calf thymus DNA
# Test: Binding affinity to calf thymus DNA assessed as change in melting temperature at drug/ base pair ratio of 0.5 by spectrophotometry
# Assay type: nucleic-acid assay
# Settings: Bos taurus
# Method in brief: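 CT-DNA absorbance followed at 260 nm from 20 to 100 °C, rising 1 °C per min, in BPE buffer, with or without compound at drug/base-pair ratio 0.25 or 0.5. Tm taken as midpoint of the hyperchromic transition from first-derivative plots. ΔTm is Tm with compound minus Tm of DNA alone.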
row,SMILES,ΔTm
1,CC(C)NC(=N)c1ccc(/N=C2\c3ccccc3CN2c2ccc(C(=N)NC(C)C)cn2)nc1.Cl,4.4 °C
2,Cc1ccnc(/N=C2\c3ccccc3CN2c2cc(C)ccn2)c1,0 °C

# Tested on: Calf thymus DNA
# Test: Binding affinity to calf thymus DNA at 50 uM circular dichroism spectroscopy
# Assay type: nucleic-acid assay
# Settings: Bos taurus
# Method in brief: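 CD spectra recorded from 480 to 230 nm, 10 mm path, 20 °C, in BPE buffer. CT-DNA (50 µM) incubated with compound rising from 1 to 60 µM or to 80 µM. Compound without DNA served as the control for intrinsic CD.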
row,SMILES,Activity
1,CC(C)NC(=N)c1ccc(/N=C2\c3ccccc3CN2c2ccc(C(=N)NC(C)C)cn2)nc1.Cl,inactive

# Reference: ChEMBL document CHEMBL3352181, “Novel phenyl and pyridyl substituted derivatives of isoindolines: Synthesis, antitumor activity and DNA binding features” (Eur J Med Chem, 2014)
